# Data published in ChEMBL document CHEMBL1157794, “Discovery of N-[(4R)-6-(4-chlorophenyl)-7-(2,4-dichlorophenyl)-2,2-dimethyl-3,4-dihydro-2H-pyrano[2,3-b]pyridin-4-yl]-5-methyl-1H-pyrazole-3-carboxamide (MK-5596) as a novel cannabinoid-1 receptor (CB1R) inverse agonist for the treatment of obesity” (J Med Chem, 2010).
# Experiments:
# [1] = Bioavailability in Sprague-Dawley rat at 1 mg/kg, iv and 2 mg/kg, po; format: ADME, organism-based; details: in vivo
# In short: (§1)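 Male Sprague-Dawley rats dosed 1 mg/kg iv and 2 mg/kg po; male beagle dogs and rhesus monkeys 0.2 mg/kg iv and 0.4 mg/kg po. Iv vehicle EtOH/PEG400/water 20:50:30 (rat) or 20:40:40 v/v/v (dog, monkey); oral vehicle Imwitor 742/Tween-80 1:1 w/w. Clearance, Vdss, t1/2, Cmax, F and dose-normalized oral AUC derived.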
# [2] = Half life in Sprague-Dawley rat at 1 mg/kg, iv and 2 mg/kg, po; format: ADME, organism-based; details: in vivo; in short: as §1
# [3] = Ratio of drug level in brain to plasma in diet-induced obese rat at 0.3 mg/kg, po measured after 18 hrs of last dose on day 13; format: ADME, organism-based; set-up: dose 0.3 mg/kg, route oral; details: brain and plasma, read-out: BPR
# In short: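 DIO rats dosed daily for 13 days at 0.3 mg/kg in the chronic efficacy study. Plasma and brain levels determined 18 h after the last dose. Brain/plasma exposure ratio calculated.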
# [4] = Plasma clearance in Beagle dog at 0.2 mg/kg, iv; format: ADME, organism-based, Canis lupus familiaris; set-up: dose 0.2 mg/kg, route intravenous
# In short: (§2)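 Male Sprague-Dawley rats received 1 mg/kg iv and 2 mg/kg po. Male beagle dogs and rhesus monkeys received 0.2 mg/kg iv and 0.4 mg/kg po. The iv solution was EtOH/PEG400/water, 20:50:30 v/v/v for rats and 20:40:40 v/v/v for dogs and monkeys. The oral solution was Imwitor742/Tween-80 (1:1 w/w) for all species.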
# [5] = Volume of distribution at steady state in Beagle dog at 0.2 mg/kg, iv; format: ADME, organism-based, Canis lupus familiaris; set-up: dose 0.2 mg/kg, route intravenous; details: in vivo, read-out: Vdss; in short: as §2
# [6] = Drug level in P-gp deficient CF1 mouse plasma at 1 mg/kg, iv measured after 4 hrs; format: ADME, organism-based; set-up: dose 1 mg/kg, route intravenous; details: read-out: Drug uptake
# In short: (§3)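 Single iv 1 mg/kg to wild-type and P-gp deficient CF-1 mice; parent levels in plasma and brain measured 4 h postdose; brain/plasma ratio calculated.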
# [7] = Plasma concentration in dog at 10 mg/kg, iv administered for 30 mins; format: ADME, organism-based, Canis lupus familiaris; set-up: dose 10 mg/kg, route intravenous
# In short: (§4)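 Anesthetized dogs given iv infusions, each spread evenly over 30 min, at rising cumulative doses of 1, 3 and 10 mg/kg. Peak plasma levels were measured during each dose. Arterial pressure, heart rate and ECG intervals (PR, QRS, QTc) were monitored against vehicle-treated dogs.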
# [8] = Metabolic stability in bile-duct cannulated rat bile assessed as compound remaining at 2 mg/kg, po up to 72 hrs; format: ADME, organism-based; set-up: dose 2 mg/kg, route oral; details: read-out: Stability
# In short: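 [3H]-labelled compound formulated in Imwitor 742/Tween-80 (1:1), given orally at 2 mg/kg to bile duct-cannulated rats; bile, feces and urine collected over 72 h; radioactivity recovery and radioprofiles of parent and metabolites determined.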
# [9] = Drug level in diet-induced obese rat brain at 0.3 mg/kg, po measured after 24 hrs of last dose on day 13; format: ADME, organism-based; set-up: dose 0.3 mg/kg, route oral; details: read-out: Drug uptake
# In short: (§5)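 Separate parallel 13-day pharmacokinetic study in DIO rats at 0.3 mg/kg; plasma and brain levels determined 24 h after last dose.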
# [10] = Drug level in diet-induced obese rat plasma at 0.3 mg/kg, po measured after 24 hrs of last dose on day 13; format: ADME, organism-based; set-up: dose 0.3 mg/kg, route oral; details: read-out: Drug uptake; in short: as §5
# Rhesus monkey [11] = assay: Dose normalized AUC in rhesus monkey at 0.4 mg/kg, po; format: ADME, organism-based, Macaca mulatta; set-up: dose 0.4 mg/kg, route oral; details: in vivo; in short: as §1
# [12] = Half life in Beagle dog at 0.2 mg/kg, iv; format: ADME, organism-based, Canis lupus familiaris; set-up: dose 0.2 mg/kg, route intravenous; details: in vivo; in short: as §1
# [13] = Ratio of drug level in brain to plasma in P-gp deficient CF1 mouse at 1 mg/kg, iv measured after 4 hrs; format: ADME, organism-based; set-up: dose 1 mg/kg, route intravenous; details: brain and plasma, read-out: BPR
# In short: (§6)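 Single iv dose of 1 mg/kg given to wild-type and P-gp deficient CF-1 mice. Parent levels in plasma and brain determined 4 h postdose. Brain-to-plasma ratio calculated from these levels.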
# Canis familiaris = assay: Dose normalized AUC in Beagle dog at 0.4 mg/kg, po; details: in vivo
# [14] = Bioavailability in Beagle dog at 0.2 mg/kg, iv; format: ADME, organism-based, Canis lupus familiaris; details: in vivo; in short: as §1
# [15] = Plasma clearance in Sprague-Dawley rat at 1 mg/kg, iv and 2 mg/kg, po; format: ADME, organism-based; in short: as §2
# [16] = Plasma concentration in dog at 1 mg/kg, iv administered for 30 mins; format: ADME, organism-based, Canis lupus familiaris; set-up: dose 1 mg/kg, route intravenous; in short: as §4
# [17] = Drug level in wild type MDR1a-expressing mouse plasma at 1 mg/kg, iv measured after 4 hrs; format: ADME, organism-based; set-up: dose 1 mg/kg, route intravenous; details: read-out: Drug uptake; in short: as §3
# [18] = Drug level in diet-induced obese rat brain at 0.3 mg/kg, po measured after 18 hrs of last dose on day 13; format: ADME, organism-based; set-up: dose 0.3 mg/kg, route oral; details: read-out: Drug uptake
# In short: (§7)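 At end of 13-day chronic efficacy study in DIO rats dosed orally at 0.3 mg/kg, plasma and brain drug levels measured 18 h after last dose.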
# [19] = Ratio of drug level in brain to plasma in wild type MDR1a-expressing mouse at 1 mg/kg, iv measured after 4 hrs; format: ADME, organism-based; set-up: dose 1 mg/kg, route intravenous; details: brain and plasma, read-out: BPR; in short: as §6
# [20] = Drug level in wild type MDR1a-expressing mouse brain at 1 mg/kg, iv measured after 4 hrs; format: ADME, organism-based; set-up: dose 1 mg/kg, route intravenous; details: read-out: Drug uptake; in short: as §3
# [21] = Ratio of drug level in brain to plasma in diet-induced obese rat at 0.3 mg/kg, po measured after 24 hrs of last dose on day 13; format: ADME, organism-based; set-up: dose 0.3 mg/kg, route oral; details: brain and plasma, read-out: BPR
# In short: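 Separate 13-day parallel pharmacokinetic study in DIO rats at 0.3 mg/kg. Plasma and brain exposures determined 24 h after the last dose. Brain/plasma ratio calculated.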
# [22] = Volume of distribution at steady state in Sprague-Dawley rat at 1 mg/kg, iv and 2 mg/kg, po; format: ADME, organism-based; details: in vivo, read-out: Vdss; in short: as §2
# [23] = Drug level in diet-induced obese rat plasma at 0.3 mg/kg, po measured after 18 hrs of last dose on day 13; format: ADME, organism-based; set-up: dose 0.3 mg/kg, route oral; details: read-out: Drug uptake; in short: as §7
# [24] = Half life in rhesus monkey at 0.4 mg/kg, po; format: ADME, organism-based, Macaca mulatta; set-up: dose 0.4 mg/kg, route oral; details: in vivo; in short: as §1
# [25] = Plasma clearance in rhesus monkey at 0.4 mg/kg, po; format: ADME, organism-based, Macaca mulatta; set-up: dose 0.4 mg/kg, route oral; in short: as §2
# [26] = Drug level in P-gp deficient CF1 mouse brain at 1 mg/kg, iv measured after 4 hrs; format: ADME, organism-based; set-up: dose 1 mg/kg, route intravenous; details: read-out: Drug uptake; in short: as §3
# Rhesus monkey [27] = assay: Volume of distribution at steady state in rhesus monkey at 0.4 mg/kg, po; format: ADME, organism-based, Macaca mulatta; set-up: dose 0.4 mg/kg, route oral; details: in vivo; in short: as §2
# [28] = Oral bioavailability in rhesus monkey at 0.4 mg/kg; format: ADME, organism-based, Macaca mulatta; details: in vivo; in short: as §2
# [29] = Cmax in Sprague-Dawley rat at 1 mg/kg, iv and 2 mg/kg, po; format: ADME, organism-based; details: in vivo; in short: as §1
# [30] = Cmax in Beagle dog at 0.4 mg/kg, po; details: in vivo
# [31] = Plasma concentration in dog at 3 mg/kg, iv administered for 30 mins; format: ADME, organism-based, Canis lupus familiaris; set-up: dose 3 mg/kg, route intravenous; in short: as §4
# [32] = Cmax in rhesus monkey at 0.4 mg/kg, po; format: ADME, organism-based, Macaca mulatta; set-up: dose 0.4 mg/kg, route oral; details: in vivo; in short: as §1
# Rattus norvegicus = assay: Dose normalized AUC in Sprague-Dawley rat assessed as per mg of plasma protein at 2 mg/kg, po; format: ADME, organism-based; set-up: dose 2 mg/kg, route oral; details: in vivo
smiles,measurement,setting,value
CC1(C)C[C@@H](NC(=O)c2ccccc2O)c2cc(-c3ccc(Cl)cc3)c(-c3ccc(Cl)cc3Cl)nc2O1,bioavailability,[1],1%
same,half-life,[2],1.9 h
CC1(C)C[C@@H](NC(=O)c2ccccc2N)c2cc(-c3ccc(Cl)cc3)c(-c3ccc(Cl)cc3Cl)nc2O1,bioavailability,[1],5%
same,half-life,[2],7.4 h
Cc1cc(C(=O)N[C@@H]2CC(C)(C)Oc3nc(-c4ccc(Cl)cc4Cl)c(-c4ccc(Cl)cc4)cc32)n[nH]1,Kp at 18 h,[3],0.63
same,clearance,[4],1.1 mL/min/kg
same,Vd,[5],5.7 L/kg
same,concentration at 4 h,[6],300 nM
same,concentration at 0.5 h,[7],6960 nM
same,remaining at 72 h,[8],30%
same,concentration at 24 h,[9],74 nM
same,concentration at 24 h,[10],135 nM
same,AUC,Rhesus monkey [11],6.1 µM·kg·h/mg
same,half-life,[12],60 h
same,Kp at 4 h,[13],4.66
same,AUC,Canis familiaris,18 µM·kg·h/mg
same,bioavailability,[14],65%
same,clearance,[15],4.5 mL/min/kg
same,concentration at 0.5 h,[16],1630 nM
same,concentration at 4 h,[17],410 nM
same,concentration at 18 h,[18],110 nM
same,Kp at 4 h,[19],0.66
same,concentration at 4 h,[20],270 nM
same,Kp at 24 h,[21],0.55
same,Vd,[22],3 L/kg
same,concentration at 18 h,[23],180 nM
same,half-life,[24],15 h
same,CL/F,[25],2.3 mL/min/kg
same,concentration at 4 h,[26],1400 nM
same,bioavailability,[1],91%
same,Vdss,Rhesus monkey [27],2.4 L/kg
same,bioavailability,[28],46%
same,Cmax,[29],1030 nM
same,Cmax,[30],150 nM
same,concentration at 0.5 h,[31],3260 nM
same,half-life,[2],8.5 h
same,Cmax,[32],90 nM
same,AUC,Rattus norvegicus,11 µM·kg·h/mg
"CC1(C)CC(NC(=O)CC(O)C(F)(F)F)c2cc(-c3ccc(Cl)cc3)c(-c3ccc(Cl)cc3Cl)nc2O1 (racemic) [N-[6-(4-CHLOROPHENYL)-7-(2,4-DICHLOROPHENYL)-2,2-DIMETHYL-3,4-DIHYDRO-2H-PYRANO[2,3-B]PYRIDINE-4-YL]-4,4,4-TRIFLUORO-3-HYDROXYBUTANAMIDE (DIASTEREOMERIC MIX)]",bioavailability,[1],41%
same,half-life,[2],8.2 h
"CC(O)C(=O)NC1CC(C)(C)Oc2nc(-c3ccc(Cl)cc3Cl)c(-c3ccc(Cl)cc3)cc21 (single isomer, unassigned)",bioavailability,[1],100%
same,half-life,[2],7.9 h
